Granule exo inh = lytic granule exocytosis inhibition | TALL-104 LAMP-1 surface exposure, flow cytometry; cells stimulated with thapsigargin and PMA | inhibition, % at 10 µM | hit rate 0.66% among 360,000;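 active means inhibition above about 55%, limit read from the data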
UBC13 polyUb = inhibitors of human UBC13 polyubiquitin chain formation. P61088. TR-FRET. inhibition, % at 20 µM. hit rate 0.47% among 330,000; in the data active means inhibition above about 45%, passing the limit was not always enough
Target sequence (P61088 whole entry, looked up): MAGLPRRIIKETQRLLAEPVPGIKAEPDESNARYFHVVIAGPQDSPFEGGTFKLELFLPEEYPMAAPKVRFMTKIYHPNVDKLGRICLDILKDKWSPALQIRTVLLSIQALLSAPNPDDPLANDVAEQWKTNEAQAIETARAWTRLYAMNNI
MPTP inh = blocks calcium-induced mitochondrial swelling; isolated mouse mitochondria, Ca2+ swelling absorbance, 30 min; inhibition, % at 10 µM; hit rate 1.4% among 360,000; AID 602449;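 active means inhibition of 50% or more, scaled per plate between neutral and stimulator controls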
Apaf-1 inh = blocks human Apaf-1 apoptosome activity | O14727 | reconstituted apoptosome caspase-3 activity, DEVD-Rh110 fluorescence | inhibition, % at 20 µM | hit rate 0.71% among 330,000; active means inhibition of at least 40% at 20 µM
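Assay system: Apoptosome proteins | Medium: pH 7.5 Hepes buffer with CHAPS, BSA, DTT | Also added: Cytochrome c and DEVD-Rh110 substrate | Times: 30 min plus 50 min, RT | Detection: Rhodamine 110 fluorescence at Ex 480/Em 540 nm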
iPSC survival up = enhancers of human iPSC single-cell survival; hiPSC single-cell survival, ATPlite luminescence; 100% = ROCK inhibitor wells, 0% = DMSO; survival enhancement, % at 20 µM; hit rate 0.044% among 360,000; in the data active means survival enhancement above about 18%;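 further: cells exposed to compounds for 16 hours before the ATP read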
MIN6 prolif = MIN6 beta-cell proliferation induction | MIN6 cells proliferation, ATPlite luminescence, 48 h; cells starved in 0.2% serum; 100% = growth in 10% serum | proliferation, % at 10 µM | hit rate 0.29% among 330,000 | AID 2380;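 active means compounds whose signal lies at least 3.5 SD above the mean of all wells on their plate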
Numbers stand for hits; – = inactive; ? = inconclusive; · = not tested or not shown. Compounds with a hit are over-represented: about 3% of the library has one in this group of screens.

SMILES	Granule exo inh	UBC13 polyUb	MPTP inh	Apaf-1 inh	iPSC survival up	MIN6 prolif
CC1OC(CC(=O)O)CC2=C1C(=O)c1c(O)cccc1C2=O (configuration not stated)	88	·	–	·	–	·
CCOC(=O)c1sc(=S)n(C)c1NC(=O)c1ccc(OC)cc1	–	–	–	–	–	–
NC(=S)Nc1cccc(Cl)c1	–	–	–	–	–	–
CC1=NOC(=O)/C1=C\c1ccc(-c2ccc(Cl)cc2Cl)o1	96	–	–	–	–	–
CN1CCN(c2cc(N3CCN(C(=O)c4ccco4)CC3)c3c4c(onc24)-c2ccccc2C3=O)CC1	–	–	–	82	–	–
O=C(O)c1ccccc1C(=O)NCC(O)COCC1CC=CCC1 (configuration not stated)	–	–	–	–	28	–
O=C(CN1C2CCCC1CC(NC(=O)c1ccco1)C2)Nc1ccccc1 (configuration not stated)	–	–	–	–	–	–
Cc1ccc(S(=O)(=O)Nc2cccnc2)cc1	–	–	–	–	–	–
C#CCOCCOCCOCCNc1nc(N2CCN(C(=O)C([C@@H](C)CC)n3cc(C(N)CC(C)C)nn3)CC2)nc(N2CCN(C(=O)[C@H](CCC(=O)O)n3cc(C(N)Cc4ccc(O)cc4)nn3)CC2)n1 (some centres not stated)	–	–	–	–	–	–
COCCSc1nc(N)c(NC(=O)c2ccco2)c(=O)[nH]1	–	–	–	–	–	–
CCN(c1ccccc1)S(=O)(=O)c1ccc(Cl)c(NC(=O)COC(=O)c2cc(O)c3ccccc3c2O)c1	·	–	·	48	·	–
CCCCN1C(=O)C(CC(=O)NCc2cccs2)CC(C(=O)N(C(C)C)C(C)C)=C1C (configuration not stated)	–	·	–	·	–	·
Cc1nnc(N/N=C/c2ccccc2C(F)(F)F)n1N	–	–	–	–	–	–
O=C(O)CCCN1C(=O)/C(=C/c2ccc(-c3nc4ccccc4s3)o2)SC1=S	66	–	–	–	–	–
COc1ccc(Nc2nc(C)cc(C)c2C#N)cc1	–	–	–	–	–	–
NC(N)=N/N=C/c1cccc([N+](=O)[O-])c1O	–	–	–	–	–	–
Cc1ccc2c(c1)N(CC(=O)NC1CCCC(C)C1C)C(=O)c1cccnc1O2 (configuration not stated)	–	–	–	–	–	–
O=C(O)c1ccccc1C(=O)c1ccc(N2CCCC2)c([N+](=O)[O-])c1	–	–	–	–	–	–
CCOc1ccc(S(=O)(=O)Nc2cccc(C(=O)N3CCN(c4ccc(OC)cc4)CC3)c2)cc1	–	–	–	–	21	–
COC(=O)c1ccc(C23CC4(C2)[C@H](CN(CC2CCCCC2)[C@@H]4c2ccccc2)C3c2ccc(Cl)nc2)cc1 (some centres not stated)	–	–	–	–	–	–
Oc1c(C=C2N=c3ccccc3=N2)sc(=S)n1-c1ccc2ccccc2c1	59	–	–	–	–	–
CC1(C)CC(Nc2ccc(Nc3ccccc3)cc2)CC(C)(C)N1	83	·	–	·	–	·
CCCC1(c2ccccc2)NC(=O)N(CC(=O)NCc2ccc(OC)cc2)C1=O (configuration not stated)	–	–	–	–	–	–
CC(=O)Nc1ccc(NC(=O)CSc2nnnn2-c2ccc(F)cc2)cc1	–	–	–	–	–	–
COc1cc(/C=C(/C#N)C(=O)c2c(C)[nH]c3ccccc23)ccc1OCC#N	57	–	–	–	–	–
SMILES	Granule exo inh	UBC13 polyUb	MPTP inh	Apaf-1 inh	iPSC survival up	MIN6 prolif
CC1=NN(c2ccc(C)c(C)c2)C(=O)C1C(c1cccc(O)c1)C1C(=O)N(c2ccc(C)c(C)c2)N=C1C (configuration not stated)	–	–	–	87	–	–
COc1cccc(-c2nc(C(N)=O)c3[nH]c(=O)n(-c4cccc(Cl)c4)c3n2)c1OC	–	50	–	–	–	–
CCOc1ccc(NC(=O)CN(C)C(=O)c2ccccc2OCc2cccc(C)c2)cc1OCC	–	–	–	46	–	–
COc1cccc(NC(=O)CN(C)C(C)C(=O)NC(C)c2ccc(Cl)cc2Cl)c1 (configuration not stated)	–	–	–	–	–	–
O=C1c2cccc3cc(Br)cc(c23)C(=O)N1Nc1ccc(Br)cc1	–	–	–	–	–	–
Cc1ccc2nc(Cl)c(/C=C/C(=O)c3ccco3)cc2c1	86	–	–	–	–	–
COc1ccc(-c2nnc(-c3ccc(OCC(C)C)cc3)o2)cc1	–	–	–	–	–	–
O=C(Nc1ccccc1)Oc1ccc[nH]c1=O	–	–	–	61	–	–
CCOc1ccccc1NC(=O)C(OC(=O)c1ccc(CC)cc1)c1ccccc1 (configuration not stated)	–	–	–	–	–	–
O=C(NNC(=O)c1cccc([N+](=O)[O-])c1)c1ccncc1	–	–	–	–	–	–
CCOC(=O)c1c(-c2ccc(C)o2)csc1NC(=O)CSc1nncs1	90	–	–	–	–	–
CC(C)(C)NC(=O)Cn1nnc(-c2ccccc2NC(=O)c2cnccn2)n1	–	–	–	–	22	–
Cc1c(Cc2ccccc2)c(=O)oc2cc(OC(C)C(=O)NCC3CCC(C(=O)O)CC3)c(Cl)cc12 (configuration not stated)	–	–	–	–	–	–
CCCC(C(=O)Nc1ccc(S(=O)(=O)N2CCCC2)cc1)c1ccccc1 (configuration not stated)	–	–	–	–	–	–
COc1cccc(NC(=O)CN(C)C(=O)[C@@H]2CCCN2C(=O)c2cccs2)c1	–	–	–	–	–	–
N#Cc1nc(-c2ccco2)oc1NCc1ccco1	–	–	–	–	–	–
Cc1coc2c1c(C)cc1oc(=O)c(CC(=O)NCC(=O)NCC(=O)O)c(C)c12	?	–	–	–	–	–
Cc1ccc(C)c(N2CCN(C(=O)CCc3nc(-c4ccccc4Br)no3)CC2)c1	–	·	–	–	–	·
COc1cc(C(CCN2CCCC2)c2c(OC)cc(OC)c3c(C)cc(=O)oc23)cc(OC)c1OC (configuration not stated)	–	–	–	–	–	–
Nc1ccc(N2CCCCCC2)cc1	·	–	·	93	·	–
Cc1cc(N2CCN(C)CC2)nc2ccc(NC(=S)NCCCN3CCc4ccccc4C3)cc12	59	–	–	–	–	–
Cc1cccc(/C=N/NC(=O)c2ccccc2OCc2cccc(Br)c2)n1	74	–	–	–	–	–
CC1(C(=O)Nc2cccc3c2CCCC3)CCN1C(=O)Cc1ccccc1Cl (configuration not stated)	–	·	–	·	–	·
CC1(C)Nc2cccc3cccc(c23)N1	63	·	–	·	–	·
COc1ccccc1-c1nnc2sc(C3CCCCC3)nn12	–	–	–	–	–	–
O=C1NC2=C(C(=O)CCC2)C(c2cccc([N+](=O)[O-])c2)N1 (configuration not stated)	–	–	–	–	–	–

High-throughput results (PubChem BioAssay)
